This note sets out measurements from ChEMBL document CHEMBL1124865, “Synthesis and biological evaluation of a series of parenteral 3'-quaternary ammonium cephalosporins” (J Med Chem, 1990).

What all share (assay type): functional
The test system of assay [1] is Klebsiella pneumoniae. Kind of assay: In vitro relative hydrolysis rate against Klebsiella IV. Summed up:
(§1)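 Spectrophotometric hydrolysis at 265 nm, substrate exposed to partially purified cell-free β-lactamase preparations; rate expressed as percentage of the cephaloridine rate.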

Assay [2] concerns Pseudomonas aeruginosa. Nature of the assay: In vitro relative hydrolysis rate against Pseudomonas Id. In outline:
as §1

Assay [3] deals with Enterobacter cloacae. Kind of assay: In vitro relative hydrolysis rate against Enterobacter Ia. Summed up: as §1
Assay [4] relates to Escherichia coli. Nature of the assay: In vitro relative hydrolysis rate against Escherichia coli IIIa. Summed up: as §1
Assay [5] relates to Staphylococcus aureus. Kind of assay: In vitro relative hydrolysis rate against Staphylococcus aureus. Summed up:
as §1

Assay [6] deals with Staphylococcus aureus. Kind of assay: In vivo efficacy against Staphylococcus aureus infected mice treated at 1 hr and 5 hr post infection.
Assay [7] has as its system Klebsiella pneumoniae. Nature of the assay: Antibacterial activity against Klebsiella pneumoniae X26. The following applies: Klebsiella pneumoniae; read-out: MIC.
In assay [8] the test system is Klebsiella pneumoniae. Nature of the assay: microbe, parasite or virus in culture. Particulars: Klebsiella pneumoniae; read-out: MIC.
For assay [9], the system named is Serratia marcescens. Nature of the assay: Antibacterial activity against Serratia marcescens SE3. The following applies: Serratia marcescens; read-out: MIC.
The test system of assay [10] is Escherichia coli. Kind of assay: In vivo efficacy against Escherichia coli infected mice treated at 1 hr and 5 hr post infection. Particulars: Escherichia coli; read-out: ED50.
The test system of assay [11] is Enterobacter cloacae. Kind of assay: Antibacterial activity against Enterobacter cloacae EB5. Particulars: Enterobacter cloacae; read-out: MIC.
Assay [12] deals with Streptococcus pneumoniae. Nature of the assay: Antibacterial activity against Streptococcus pneumoniae. Particulars: Streptococcus pneumoniae; read-out: MIC.
The test system of assay [13] is Pseudomonas aeruginosa. Nature of the assay: Antibacterial activity against Pseudomonas aeruginosa X528. The following applies: Pseudomonas aeruginosa; read-out: MIC.
The subject of assay [14] is Escherichia coli. Kind of assay: Antibacterial activity against Escherichia coli TEM. The following applies: Escherichia coli; read-out: MIC.
Assay [15] has as its system Escherichia coli. Nature of the assay: Antibacterial activity against Escherichia coli EC14. Particulars: Escherichia coli; read-out: MIC.
Assay [16] concerns Pseudomonas aeruginosa. Kind of assay: In vivo efficacy against Pseudomonas aeruginosa infections in mice. Particulars: Pseudomonas aeruginosa; read-out: MIC.
In assay [17] the test system is Streptococcus pyogenes. Kind of assay: Antibacterial activity against Streptococcus pyogenes. Particulars: Streptococcus pyogenes; read-out: MIC.
In assay [18] the test system is Pseudomonas aeruginosa. Kind of assay: In vivo efficacy against Pseudomonas aeruginosa infected mice treated at 1 hr and 5 hr post infection. The following applies: Pseudomonas aeruginosa; read-out: ED50.
Assay [19] has as its system Enterobacter cloacae. Nature of the assay: Antibacterial activity against Enterobacter cloacae 265A. Particulars: Enterobacter cloacae; read-out: MIC.
Assay [20] relates to Staphylococcus aureus. Nature of the assay: Antibacterial activity against penicillin G resistance Staphylococcus aureus. Particulars: Staphylococcus aureus; read-out: MIC.
For assay [21], the system named is Pseudomonas aeruginosa. Kind of assay: Antibacterial activity against Pseudomonas aeruginosa PS18. Particulars: Pseudomonas aeruginosa; read-out: MIC.
Assay [22] concerns Staphylococcus aureus. Kind of assay: Antibacterial activity against penicillin G susceptible Staphylococcus aureus. Particulars: Staphylococcus aureus; read-out: MIC.
Assay [23] has as its system Enterococcus faecium. Nature of the assay: Antibacterial activity against Enterococcus faecium. The following applies: Enterococcus faecium; read-out: MIC.
Assay [24] deals with Staphylococcus aureus. Nature of the assay: In vivo efficacy against Staphylococcus aureus infections in mice. The following applies: Staphylococcus aureus; read-out: MIC.
Assay [25] concerns Escherichia coli. Kind of assay: In vivo efficacy against Escherichia coli infections in mice. Particulars: Escherichia coli; read-out: MIC.
The species entered for assay [26] is Cavia porcellus. Nature of the assay: In vitro relative anticholinergic potential in isolated guinea pig trachea. In outline: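 Guinea pig trachea in Krebs' solution at 37.5 °C, 95% O2/5% CO2, pH 7.4, 2 g resting tension. Cumulative carbachol log dose-response curve (3-fold steps) run before and 30 min after adding antagonist at 1 mM. […] Tukey test on log2 dose ratios.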

Where [27] appears, read: Staphylococcus aureus, read-out: ED50.

By ED50 is commonly meant the dose at which the effect has come halfway, by size or by number of responders.

Converted amounts (≈) assume the structure as drawn. Bounds are passed on as bounds.

Regarding `CO/N=C(\C(=O)N[C@@H]1C(=O)N2C(C(=O)[O-])=C(C[n+]3ccc(CC(=O)NO)cc3)CS[C@H]12)c1csc(N)n1` (stereo in doubt; 11), the Hydrolysis rate in assay [1] was determined as 10.4; in assay [2], 0.1; in [3], 0.4; in assay [4], 0.5; in assay [5], 3.4. The ED50 in assay [6] was 4 mg/kg.
On to `CO/N=C(\C(=O)N[C@@H]1C(=O)N2C(C(=O)[O-])=C(C[n+]3ccc(C(N)=S)cc3)CS[C@H]12)c1csc(N)n1`, for which the MIC worked out at 0.03 µg/mL (≈ 0.0562 µM) in [7]; 8 µg/mL (≈ 15 µM) in [8]; 0.06 µg/mL (≈ 0.112 µM) in assay [9]; 0.125 µg/mL (≈ 0.234 µM) in assay [11]; 0.015 µg/mL (≈ 0.0281 µM) in assay [12]; 1 µg/mL (≈ 1.87 µM) in assay [13]. For the same compound, the MIC was 0.03 µg/mL (≈ 0.0562 µM) in assay [14]; 0.03 µg/mL (≈ 0.0562 µM) in [15]; 8 µg/mL (≈ 15 µM) in assay [16]; below 0.008 µg/mL in assay [17]; 8 µg/mL (≈ 15 µM) in assay [19]; 2 µg/mL (≈ 3.75 µM) in [20]. In addition, the MIC in assay [21] is 2 µg/mL (≈ 3.75 µM); in assay [22], 1 µg/mL (≈ 1.87 µM); in assay [23], above 128 µg/mL; in assay [24] it was 1 µg/mL (≈ 1.87 µM); in [25], 0.03 µg/mL (≈ 0.0562 µM). In addition, the ED50 in [10] is below 0.16 mg/kg; in [6] (setting [27]) it was 1.4 mg/kg; in assay [18], 7.2 mg/kg.
Regarding `CO/N=C(\C(=O)N[C@@H]1C(=O)N2C(C(=O)[O-])=C(C[n+]3cccc4ccc(O)cc43)CS[C@H]12)c1csc(N)n1`, the MIC in [7] was found to be 0.03 µg/mL (≈ 0.0555 µM); in [8], 4 µg/mL (≈ 7.4 µM); in assay [9], 0.5 µg/mL (≈ 0.925 µM); in assay [11], 0.25 µg/mL (≈ 0.462 µM); in assay [12], 0.06 µg/mL (≈ 0.111 µM); in [13], 16 µg/mL (≈ 29.6 µM). Moreover, the MIC in assay [14] stood at 0.125 µg/mL (≈ 0.231 µM); in assay [15] it was 0.06 µg/mL (≈ 0.111 µM); in assay [16], 16 µg/mL (≈ 29.6 µM); in [17] it was 0.03 µg/mL (≈ 0.0555 µM); in assay [19] it was 8 µg/mL (≈ 14.8 µM); in assay [20] it was 8 µg/mL (≈ 14.8 µM). Besides, the MIC in [21] is 32 µg/mL (≈ 59.2 µM); in [22] it was 4 µg/mL (≈ 7.4 µM); in [23], above 128 µg/mL; in [24], 4 µg/mL (≈ 7.4 µM); in [25], 0.06 µg/mL (≈ 0.111 µM). For the same compound, the ED50 in assay [10] is 0.05 mg/kg; in [6] (setting [27]), 4 mg/kg; in assay [18], above 50 mg/kg.
In the case of `CO/N=C(\C(=O)N[C@@H]1C(=O)N2C(C(=O)[O-])=C(C[n+]3ccc4c(c3)ncn4C)CS[C@H]12)c1csc(N)n1`, the MIC was 0.015 µg/mL (≈ 0.0284 µM) in assay [7]; 8 µg/mL (≈ 15.1 µM) in assay [8]; 0.008 µg/mL (≈ 0.0151 µM) in assay [12]; 1 µg/mL (≈ 1.89 µM) in [13]; 0.015 µg/mL (≈ 0.0284 µM) in assay [14]; 0.015 µg/mL (≈ 0.0284 µM) in [15]. In addition, the MIC was determined as 0.015 µg/mL (≈ 0.0284 µM) in assay [17]; 8 µg/mL (≈ 15.1 µM) in [19]; 16 µg/mL (≈ 30.3 µM) in assay [20]; 4 µg/mL (≈ 7.57 µM) in assay [21]; 2 µg/mL (≈ 3.78 µM) in assay [22]; 128 µg/mL (≈ 242 µM) in assay [23]. Further, the RAP in [26] amounted to 1.
On to `CO/N=C(\C(=O)N[C@@H]1C(=O)N2C(C(=O)[O-])=C(C[n+]3cccc(Cl)c3)CS[C@H]12)c1csc(N)n1`, for which the MIC worked out at 0.06 µg/mL (≈ 0.118 µM) in assay [7]; 16 µg/mL (≈ 31.4 µM) in assay [8]; 0.06 µg/mL (≈ 0.118 µM) in assay [9]; 0.25 µg/mL (≈ 0.491 µM) in [11]; 0.015 µg/mL (≈ 0.0295 µM) in assay [12]; 2 µg/mL (≈ 3.93 µM) in assay [13]. For the same compound, the MIC in [14] is 0.06 µg/mL (≈ 0.118 µM); in [15], 0.06 µg/mL (≈ 0.118 µM); in assay [16] it was 8 µg/mL (≈ 15.7 µM); in [17] it was below 0.008 µg/mL; in [19], 8 µg/mL (≈ 15.7 µM); in [20], 2 µg/mL (≈ 3.93 µM). Moreover, the MIC in [21] is 4 µg/mL (≈ 7.86 µM); in assay [22] it was 1 µg/mL (≈ 1.96 µM); in assay [23] it was above 128 µg/mL; in [24] it was 1 µg/mL (≈ 1.96 µM); in assay [25], 0.06 µg/mL (≈ 0.118 µM). Besides, the median effective dose (ED50) in assay [10] is 0.14 mg/kg; in assay [6] (setting [27]), 1.6 mg/kg; in assay [18] it was above 50 mg/kg.
On to `CO/N=C(\C(=O)N[C@@H]1C(=O)N2C(C(=O)[O-])=C(C[n+]3cccc(S(=O)(=O)O)c3)CS[C@H]12)c1csc(N)n1`, for which the MIC in assay [7] came to 0.125 µg/mL (≈ 0.225 µM); in assay [8], 64 µg/mL (≈ 115 µM); in [9], 0.25 µg/mL (≈ 0.451 µM); in [11], 0.5 µg/mL (≈ 0.902 µM); in assay [12], 0.06 µg/mL (≈ 0.108 µM); in [13] it was 8 µg/mL (≈ 14.4 µM). Further, the MIC in assay [14] is 0.5 µg/mL (≈ 0.902 µM); in assay [15] it was 0.06 µg/mL (≈ 0.108 µM); in [16], 64 µg/mL (≈ 115 µM); in [17], 0.06 µg/mL (≈ 0.108 µM); in assay [19], above 128 µg/mL; in assay [20] it was 8 µg/mL (≈ 14.4 µM). Also, the MIC in assay [21] is 32 µg/mL (≈ 57.7 µM); in assay [22], 4 µg/mL (≈ 7.21 µM); in [23] it was above 128 µg/mL; in assay [24], 4 µg/mL (≈ 7.21 µM); in assay [25], 0.06 µg/mL (≈ 0.108 µM). Also, the results for the ED50 in [10], in assay [6] (setting [27]) and in [18] were 0.08 mg/kg, above 10 mg/kg and 41.6 mg/kg, respectively.
